In brackets after ≈: the same amount, converted by molar mass. Activity calls are given as the source filed them. No cut-off for these calls is given here.
Tests used:
[1] = Retention time of the compound by HPLC method; type: physicochemical
Firmicutes = assay: Antimicrobial activity against Firmicutes K940; type: functional; settings: Bacillota
Method in brief: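 Growth-inhibition assay against the inducing Actinobacteria (E906) and Firmicutes (K940) coculture isolates. Dose-response testing gave the MIC values. Bacteria were grown overnight in tryptic soy broth with shaking and read by OD at 625 nm. Wells were adjusted to about 5 × 10^5 CFU per 100 μL, compound was added to a 100 μL final volume, and plates were incubated overnight.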

[2] = tested on: Burkholderia vietnamiensis; assay: Antimicrobial activity against Burkholderia vietnamiensis ATCC BAA-248 assessed as inhibition of microbial growth at 50 ug/ml; type: functional
Method in brief: (§1)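 Single-dose growth-inhibition test at 50 μg/mL. Stock culture (50 μL) went into 10 mL tryptic soy broth and was shaken overnight at 37 °C; X. axonopodis was grown at 30 °C instead. OD was read at 625 nm and cells were adjusted to about 5 × 10^5 CFU per 100 μL well. Compound was added to a 100 μL final volume and plates were incubated overnight.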

Brucella neotomae = assay: Antimicrobial activity against Brucella neotomae ATCC 23459 assessed as inhibition of microbial growth at 50 ug/ml; type: functional; method in brief: as §1
Yersinia pestis = assay: Antimicrobial activity against Yersinia pestis A1122 assessed as inhibition of microbial growth at 50 ug/ml; type: functional, organism-based
Xanthomonas axonopodis = assay: Antimicrobial activity against Xanthomonas axonopodis ATCC 8718 assessed as inhibition of microbial growth at 50 ug/ml; type: functional, organism-based; method in brief: as §1
Pseudomonas aeruginosa = assay: Antimicrobial activity against Pseudomonas aeruginosa ATCC 27853 assessed as inhibition of microbial growth at 50 ug/ml; type: functional, organism-based; method in brief: as §1
Enterococcus faecalis = assay: Antimicrobial activity against Enterococcus faecalis ATCC 29212 assessed as inhibition of microbial growth at 50 ug/ml; type: functional, organism-based
Escherichia coli = assay: Antimicrobial activity against Escherichia coli ATCC 25922 assessed as inhibition of microbial growth at 50 ug/ml; type: functional, organism-based; method in brief: as §1
[3] = tested on: Mycobacterium tuberculosis; assay: Antimicrobial activity against Mycobacterium tuberculosis H37Rv assessed as inhibition of microbial growth at 50 ug/ml; type: functional, organism-based

Compound: Cc1cc(O)c2c3c4c(cc(O)c13)C(C)(C)C(=O)c1c(O)cc(O)c(c1-4)C2=O [HELIOMYCIN]
- Retention_time [1]: 17.9 min
- MIC (Firmicutes): 0.25 mg/L (≈ 0.664 µM)
- inhibition [2]: inactive
- inhibition (Brucella neotomae): inactive
- inhibition (Yersinia pestis): inactive
- inhibition (Xanthomonas axonopodis): inactive
- inhibition (Pseudomonas aeruginosa): inactive
- inhibition (Enterococcus faecalis): inactive
- inhibition (Escherichia coli): inactive
- inhibition [3]: inactive

Source: ChEMBL document CHEMBL3576808, “Phylum-specific regulation of resistomycin production in a Streptomyces sp. via microbial coculture” (J Nat Prod, 2015)
